pKi: −log10 of the molar value. Where a SMILES comes first, the peptide text is derived from it. [ ]: non-standard residue; d: D form. The star is where a group is joined. Phe(4-CN) = N#Cc1ccc(C[C@H](N)C(=O)O)cc1; Hydrocinnamoyl = O=C(CCc1ccccc1)*; hPhe = N[C@@H](CCc1ccccc1)C(=O)O; 2Thi = N[C@@H](Cc1cccs1)C(=O)O; Orn = NCCC[C@H](N)C(=O)O
Each molecule was assayed against T1, Serine racemase (Homo sapiens) (UniProt Q9GZT4) (assay: Inhibition of human serine racemase at 2 mM).
T1 sequence (whole entry): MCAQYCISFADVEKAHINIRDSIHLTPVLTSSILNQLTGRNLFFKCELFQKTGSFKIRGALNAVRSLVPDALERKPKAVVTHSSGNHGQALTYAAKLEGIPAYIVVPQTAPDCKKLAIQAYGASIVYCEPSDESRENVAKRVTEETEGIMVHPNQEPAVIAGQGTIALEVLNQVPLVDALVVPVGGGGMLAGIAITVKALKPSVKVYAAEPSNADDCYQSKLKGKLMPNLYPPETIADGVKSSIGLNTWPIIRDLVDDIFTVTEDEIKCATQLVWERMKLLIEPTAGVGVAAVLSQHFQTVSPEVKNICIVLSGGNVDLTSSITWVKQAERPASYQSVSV
Outline: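 Recombinant His-tagged hSR (E. coli, Ni-NTA). Inhibitor tested at 2 mM in a DAAO/LDH-coupled assay of total racemization plus elimination, with the NADH decrease followed at 340 nm. Buffer: 200 mM TEA·HCl, 150 mM KCl, 50 µM PLP, 5 mM MgCl2, 2.5 mM ATP, 10 mM DTT. L-serine substrate. Reported as percent decrease in activity.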

SMILES	inhibition [%]
CC[C@@H](C)[C@H](NC(=O)[C@H](Cc1c[nH]cn1)NC(=O)CCc1ccccc1)C(N)=O	74
CCC(C)C[C@H](NC(=O)CCc1ccccc1)C(=O)N[C@@H](Cc1c[nH]cn1)C(N)=O (stereo partly specified)	54
CC[C@@H](C)[C@H](NC(=O)[C@H](CO)NC(=O)/C=C/c1cccnc1)C(N)=O	10
CC[C@@H](C)[C@H](NC(=O)[C@H](Cc1c[nH]cn1)NC(=O)CCc1ccccc1)C(=O)NCCOCCOCNC(=O)CCC(N)=O	0
CSCC[C@H](NC(=O)N1C(=O)OC[C@@H]1c1ccccc1)C(=O)N[C@@H](CCC(=O)O)C(N)=O	8
N#Cc1ccc(C[C@H](NC(=O)c2ccc(-c3ccccc3)cc2)C(=O)NC2(C(N)=O)CCC(O)CC2)cc1 (stereo partly specified)	0
NC(=O)[C@H](Cc1cccc(C(=O)c2ccccc2)c1)NC(=O)[C@H](Cc1ccccc1)NC(=O)COCC(=O)O	4
NC(=O)C[C@H](NC(=O)CCc1ccccc1)C(=O)N[C@@H](Cc1c[nH]cn1)C(N)=O (Hydrocinnamoyl-Asn-His-NH2)	42
CC(C)C[C@H](NC(=O)[C@H](Cc1c[nH]cn1)NC(=O)CCc1ccccc1)C(N)=O (Hydrocinnamoyl-His-Leu-NH2)	57
NCCCC[C@H](NC(=O)[C@H](Cc1c[nH]cn1)NC(=O)CCc1ccccc1)C(N)=O (Hydrocinnamoyl-His-Lys-NH2)	40
NC(=O)[C@H](Cc1cccs1)NC(=O)[C@H](Cc1c[nH]cn1)NC(=O)CCc1ccccc1 (Hydrocinnamoyl-His-[2Thi]-NH2)	68
NCCC[C@H](NC(=O)[C@H](Cc1c[nH]cn1)NC(=O)CCc1ccccc1)C(N)=O (Hydrocinnamoyl-His-[Orn]-NH2)	49
NC(=O)[C@H](CCc1ccccc1)NC(=O)[C@H](Cc1c[nH]cn1)NC(=O)CCc1ccccc1 (Hydrocinnamoyl-His-[hPhe]-NH2)	70
N#Cc1ccc(C[C@H](NC(=O)CCc2ccccc2)C(=O)N[C@@H](Cc2c[nH]cn2)C(N)=O)cc1 (Hydrocinnamoyl-[Phe(4-CN)]-His-NH2)	72

The molecules below were run against T2, Serine racemase (Homo sapiens, UniProt Q9GZT4) (assay: Inhibition of human serine racemase).
T2 sequence (Q9GZT4 whole entry): T1 sequence (whole entry)
Outline: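 His-tagged hSR expressed in E. coli BL21 and Ni-NTA purified. Combined racemization plus elimination rate coupled via DAAO and LDH; NADH decrease read at 340 nm. Mix: 200 mM TEA·HCl, 150 mM KCl, 50 µM PLP, 5 mM MgCl2, 2.5 mM ATP, 10 mM DTT, 0.3 mM NADH. Varied L-serine against fixed inhibitor levels (0–2 mM), 40 min preincubation. KI obtained by global fit of data.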

SMILES	pKi
CC[C@@H](C)[C@H](NC(=O)[C@H](Cc1c[nH]cn1)NC(=O)CCc1ccccc1)C(N)=O	3.21
NC(=O)[C@H](CCc1ccccc1)NC(=O)[C@H](Cc1cnc[nH]1)NC(=O)CCc1ccccc1 (Hydrocinnamoyl-His-[hPhe]-NH2)	3.49

— ChEMBL document CHEMBL1146096, “Slow-binding human serine racemase inhibitors from high-throughput screening of combinatorial libraries” (J Med Chem, 2006)
